Most compounds without a hit are left out; they make up all but 0.89% or so of the library.
Arr AP2 block: inhibitors of human beta-arrestin and AP2 interaction; FITC-arrestin peptide / GST-AP2 beads, flow cytometry; AP2 beta2 appendage carries R879A mutation; inhibition, % at 10 µM; 340,000 compounds, 0.31% hits;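 active = inhibition above a set limit, near 3 SD of compounds lacking own fluorescence, cut at about 54% in these data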
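Material – AP2 appendage R879A on GSH beads · Buffer or medium – PBS with 0.05% Tween 20 and 0.1% BSA · Probe or stimulus – fluorescein-tagged arrestin peptide at 50 nM final · Incubation – compound with beads 12 min RT, then probe 1 h RT · Detection – high-throughput flow cytometry of beads, ex 488, em 535 nm · Evaluation – percent response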
ABCB6 inh 2: human ABCB6 transporter inhibition. Q9NP58. K562-ABCB6 porphyrin accumulation, flow cytometry, 1 h; stronger effect = lower value. fluorescence ratio to DMSO, % at 10 µM. 360,000 compounds, 0.19% hits;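 active = fluorescence ratio to DMSO below 75%, the collection mean minus 3 SD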;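 also: signal is porphyrin accumulated inside mitochondria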
Target sequence (Q9NP58 whole entry, looked up): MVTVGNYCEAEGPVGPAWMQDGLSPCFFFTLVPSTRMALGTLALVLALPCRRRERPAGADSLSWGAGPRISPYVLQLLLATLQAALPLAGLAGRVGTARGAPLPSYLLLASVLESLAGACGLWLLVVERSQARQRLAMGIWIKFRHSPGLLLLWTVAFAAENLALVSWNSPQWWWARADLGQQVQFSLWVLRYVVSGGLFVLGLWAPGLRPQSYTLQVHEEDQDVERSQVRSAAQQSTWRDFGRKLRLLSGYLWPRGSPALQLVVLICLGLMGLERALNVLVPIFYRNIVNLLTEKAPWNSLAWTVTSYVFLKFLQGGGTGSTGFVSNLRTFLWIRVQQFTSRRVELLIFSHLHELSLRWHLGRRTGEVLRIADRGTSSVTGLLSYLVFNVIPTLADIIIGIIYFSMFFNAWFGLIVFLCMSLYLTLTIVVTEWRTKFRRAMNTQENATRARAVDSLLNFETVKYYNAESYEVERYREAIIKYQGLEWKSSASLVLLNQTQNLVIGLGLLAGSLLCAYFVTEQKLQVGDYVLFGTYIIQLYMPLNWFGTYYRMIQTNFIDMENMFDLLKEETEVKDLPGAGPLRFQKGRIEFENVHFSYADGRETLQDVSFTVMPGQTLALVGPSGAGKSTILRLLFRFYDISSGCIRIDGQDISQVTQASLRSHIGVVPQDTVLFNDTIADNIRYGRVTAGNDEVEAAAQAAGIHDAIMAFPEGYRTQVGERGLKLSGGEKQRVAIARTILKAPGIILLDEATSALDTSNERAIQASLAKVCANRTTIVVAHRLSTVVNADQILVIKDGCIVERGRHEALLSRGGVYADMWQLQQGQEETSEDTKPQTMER
PG9 Ab binder: small molecules binding HIV-1 gp120 antibody PG9; inhibition, % at 6.7 µM; 360,000 compounds, 0.43% hits; AID 624416; TR-FRET gp120-PG9 antibody binding; in the data active = inhibition above about 8.5%
hiPSC survival: hiPSC single-cell survival enhancement; ATPlite luminescence; 100% = ROCK inhibitor wells, 0% = DMSO; survival enhancement, % at 20 µM; 360,000 compounds, 0.044% hits; in the data active = survival enhancement above about 18%;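 also: cells exposed to compounds for 16 hours before the ATP read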
PG9 bind confirm: PG9 antibody binding, confirmed | TR-FRET PG9 antibody binding, biochemical | AID 651571 | shares compounds with PG9 Ab binder | inhibition, % at 6.7 µM | 1,500 compounds, 90% hits; in the data active = inhibition above about 9%
PGV04 counter: counter-screen for PG9 binders: binding control antibody PGV04; shares compounds with PG9 Ab binder; TR-FRET PGV04 antibody-gp120 binding, biochemical; inhibition, % at 6.7 µM; 1,500 compounds, 95% hits; AID 651604; in the data active = inhibition above about 9.5%
PG9 binder DR: small molecules binding HIV-1 gp120 antibody PG9. shares compounds with PG9 Ab binder. 95 tested, under 10 active. IC50, µM. TR-FRET PG9 antibody-gp120 binding inhibition; in the data active = IC50 below about 10 µM
PGV04 binding DR: PGV04 binding, dose response counter-screen; shares compounds with PG9 Ab binder; TR-FRET binding to control antibody PGV04; IC50, µM; 95 compounds, 20% hits; AID 651937
PG126 binding DR: counter-screen for PG9 binders: binding to control antibody PG126; shares compounds with PG9 Ab binder; TR-FRET binding to antibody PG126, counterscreen; IC50, µM; 95 compounds, 20% hits
Hits are given with their value; i = inactive; nt = no result given. Rule as the data show it, unless noted: active = IC50 below about 9 µM; inactive = the rest.

SMILES	Arr AP2 block	ABCB6 inh 2	PG9 Ab binder	hiPSC survival	PG9 bind confirm	PGV04 counter	others
COc1ccc(OC)c(S(=O)(=O)NCc2cccnc2)c1	i	i	i	i	nt	nt
C[C@@H]1COc2cccc(N3CCCC3)c2S(=O)(=O)N1	nt	nt	i	nt	nt	nt
CC(=O)c1sc(NC(=O)COc2ccc(Br)cc2)nc1C	i	i	18.3	i	21.2	60.2
Nc1nc2c(ncn2[C@@H]2O[C@H](C(=O)N[C@H](Cc3ccccc3)C(=O)NCCCc3ccccc3)[C@@H](O)[C@H]2O)c(=O)[nH]1	nt	nt	i	nt	nt	nt
COCc1cc(N2CCN(C(=O)OC(C)(C)C)C[C@@H]2C)ccc1N1CC[C@@H](O)C1	nt	nt	i	nt	nt	nt
COC(=O)c1nn(-c2ccc(C)cc2)c2nnc(Cc3ccccc3)c(=O)n12	i	i	23.1	i	18.9	28.0
COC(=O)c1ccc(CSc2ncnc3ccccc23)o1	i	i	i	i	nt	nt
Cc1nc(SCC(=O)NCCc2ccccc2)c2oc3ccccc3c2n1	i	i	26	i	88	74	PG9 binder DR=3.4;PGV04 binding DR=2.4;PG126 binding DR=2.3
COC(=O)C1=C(C)N(Cc2ccc(Cl)cc2)C(=S)NC1c1ccc(Cl)cc1 (stereo not given)	nt	nt	i	nt	nt	nt
CCc1cc2cc(C(=O)Nc3ccc(C)cc3)sc2s1	i	i	31.3	i	29.2	35.7
Cc1ccsc1C(=O)Nc1ccc(O)c(-c2nc3ccccc3s2)c1	i	i	51	i	58	78
Cc1nc2ccc3nc(NC(=O)c4ccc5c(c4)OCCO5)sc3c2s1	i	i	35.4	i	27.0	56.1
Cc1ccc(-c2ccc(C(=O)O)c(C)n2)cc1	i	i	i	i	nt	nt
Cc1cc(NC(=O)CSc2nc(-c3ccccc3)c(C#N)c(=O)[nH]2)no1	i	i	18	i	28	35
Cc1ccc(OCCCC(=O)Nc2ccc3c(c2)OCO3)cc1	i	i	i	i	nt	nt
C=CCN1CC(COCCCC)Oc2ccc(Cl)cc2S1(=O)=O (stereo not given)	nt	nt	i	nt	nt	nt
Cc1nc(-c2ccc(Br)cc2)ccc1C(=O)O	i	i	13.8	i	23.5	29.8
S=C1NCCOc2ccccc21	nt	nt	i	nt	nt	nt
CCCCC1=CC2=C(c3ccco3)C(=O)C(C)(OC(=O)c3ccc(OC)cc3)C(=O)C2=CN1Cc1ccco1 (stereo not given)	i	i	nt	i	nt	nt
CCOC(=O)C1=C(C(=O)OCC)C2N(Cc3ccc(C(F)(F)F)cc3)c3ccccc3[C@@]23C[C@@H](C(=O)OC)N(S(=O)(=O)c2ccc(OC)cc2)C3=N1 (stereo not given in full)	nt	nt	i	nt	nt	nt
COC(=O)[C@]12C[C@H](CC(=O)NCCc3ccccc3OC)C(=O)N(CCC3=CCCCC3)C1=C[C@H](COCc1ccccc1)O[C@@H]2C	nt	nt	i	nt	nt	nt
O=C(NCC1CCOCC1)c1ccc(-c2ccc(F)c(F)c2)c2ccoc12	nt	i	i	i	nt	nt
COc1ccc(C(=O)Nc2nc3ccc(S(C)(=O)=O)cc3s2)cc1	i	i	46	i	41	58
N#Cc1c(-c2ccccc2)nc(SCC(=O)Nc2ccccc2)[nH]c1=O	i	i	i	i	nt	nt
COc1ccc(-c2nn(C)c3sc(C(=O)NCc4ccco4)cc23)cc1OC	i	i	10.4	i	12.9	18.5
SMILES	Arr AP2 block	ABCB6 inh 2	PG9 Ab binder	hiPSC survival	PG9 bind confirm	PGV04 counter	others
CC(C)C1Cc2ccccc2-c2[nH]c(=S)[nH]c(=O)c21 (stereo not given)	i	i	30	i	i	i
CCc1cc2c(nc1CC)CCCN2S(=O)(=O)c1ccccc1	nt	nt	i	nt	nt	nt
S=c1nc(Cc2ccc(Cl)cc2)[nH]c2ccccc12	i	i	15.6	i	i	11.2
CCN(c1ccc(C(=O)CN2C(=O)NC3(CCOc4ccccc43)C2=O)cc1)S(C)(=O)=O (stereo not given)	i	i	9.8	i	33.6	32.4	PG9 binder DR=i;PGV04 binding DR=i;PG126 binding DR=i
Cc1cc(NC(=O)CSc2nc(C3CC3)nc3sc(C)c(C)c23)no1	i	i	8.9	i	13.1	12.0	PG9 binder DR=i;PGV04 binding DR=i;PG126 binding DR=i
O=C(/C=C(\Nc1ccc(Cl)c(Cl)c1)c1ccccc1)c1ccccc1	nt	nt	i	nt	nt	nt
COC(=O)c1ccc(C2C(C(=O)c3cc4ccccc4o3)=C(O)C(=O)N2CCCN(C)C)cc1 (stereo not given)	i	i	18.6	i	20.2	29.0
CCOC(=O)C1=C(C(=O)OCC)C2N(Cc3ccc(C#N)cc3)c3ccccc3[C@@]23C[C@@H](C(=O)OC)N(S(=O)(=O)c2ccc(C#N)cc2)C3=N1 (stereo not given in full)	nt	nt	i	nt	nt	nt
c1ccc(CNc2ncnc3nc[nH]c23)cc1	i	i	i	i	nt	nt
Cc1nc(NC(=O)C2CC2)sc1C(=O)Nc1ccc(Br)cc1	i	i	13.7	i	13.9	15.3
CCc1ccc2nc3c(c(C(=O)O)c2c1)CCC3	i	i	i	i	nt	nt
Cc1nc(SCC(=O)Nc2ccccc2Cl)c2c(C)c(C)sc2n1	i	i	18.9	i	12.1	17.2
O=c1c2cc(F)ccc2[nH]c(=S)n1Cc1ccc(F)cc1	i	i	i	i	nt	nt
COC(=O)c1ccc(N2C(=O)CC(N3CCOCC3)C2=O)cc1 (stereo not given)	i	i	13.3	i	i	9.3
COc1ccc(OC)c2c1sc(=NC(=O)c1cccc(N3C(=O)CCC3=O)c1)n2C	i	i	51.6	i	65.2	82.2
CCc1nc(N)c(C#N)c(-c2cccc3ccccc23)c1C	i	i	14.6	i	21.1	29.4
COc1c(Cl)cnn(-c2ccc(C)cc2)c1=O	i	i	i	27	nt	nt
COc1cc(NC(=O)c2ccc3c(c2)OCO3)c2ncccc2c1	i	i	i	i	nt	nt
Cc1csc(NC(=O)CCCSc2nc3ccccc3s2)n1	i	i	i	i	nt	nt
Cc1cccc2cc(C#N)c(NCc3ccccc3)nc12	i	i	i	i	nt	nt
CCOC(=O)C1=CCC(c2ccc([N+](=O)[O-])cc2)N(S(=O)(=O)c2ccc(C)cc2)C1 (stereo not given)	nt	nt	i	nt	nt	nt
COc1cccc(C2C(C(=O)c3cc4cccc(OC)c4o3)=C(O)C(=O)N2c2cc(C)on2)c1OC (stereo not given)	i	i	14.2	i	21.6	35.5
O=C(Oc1c(Br)cc(Br)c2cccnc12)N1CCCCC1	i	i	9.1	i	14	18
CCn1c(C(=O)NC2CCC(C)CC2)cc2sccc21 (stereo not given)	nt	i	11.0	i	i	i
O=C(Nc1ccccc1C(=O)Nc1ccccc1)c1ccccc1F	i	i	21.2	i	21.1	27.7
COc1ccc(C(=O)Nc2nnc(Cc3ccc(OC)c(OC)c3)s2)cc1	i	i	9.5	i	11	20
CCCc1nc2c(C)cc(Br)cn2c1Cc1cccc(Cl)c1	nt	nt	i	nt	nt	nt
CC1Cc2ccccc2N1C(=O)COC(=O)c1cc(Br)ccc1O (stereo not given)	i	i	19.9	i	i	i

Assay outcomes from PubChem BioAssay.
